Test [1] addresses T1, Cysteinyl leukotriene receptor 1 (Cavia porcellus) (UniProt Q2NNR5).
T1 sequence (whole entry): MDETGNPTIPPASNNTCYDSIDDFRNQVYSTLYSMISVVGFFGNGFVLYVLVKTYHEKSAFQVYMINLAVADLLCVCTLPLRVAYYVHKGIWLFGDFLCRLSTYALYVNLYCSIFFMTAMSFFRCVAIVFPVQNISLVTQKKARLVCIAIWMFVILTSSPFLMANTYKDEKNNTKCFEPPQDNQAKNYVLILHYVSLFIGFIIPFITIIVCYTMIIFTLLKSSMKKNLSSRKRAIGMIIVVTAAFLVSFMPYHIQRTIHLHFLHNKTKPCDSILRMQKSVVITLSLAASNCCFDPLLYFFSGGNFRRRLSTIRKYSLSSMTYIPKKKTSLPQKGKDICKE
Briefly: Dissociation constant (KB) […] was evaluated in vitro in isolated guinea pig tracheal strips.

Test [2] relates to Cavia porcellus. As to the kind of experiment: Compound (50 mg/kg, intraperitoneally) was tested in spontaneously breathing, conscious guinea pigs challenged with aerosolized LTD4 (60-min pretreatment). It counts as functional.
Test [3] is filed under the species Cavia porcellus. As to the kind of experiment: Percent inhibition of the leukotriene E4 (LTE4)-induced contraction of guinea pig tracheal spirals at 1 uM concentration. As to conditions: Trachea.
For test [4], the species on record is Cavia porcellus. Briefly: Percent inhibition of the leukotriene E4 (LTE4)-induced contraction of guinea pig tracheal spirals at 0.33 uM concentration. As to conditions: Trachea.
For test [5], the species on record is Cavia porcellus. As to the kind of experiment: Percent inhibition of the leukotriene D4-induced contraction of guinea pig tracheal spirals at 4 uM concentration. The note with it: Trachea. It counts as functional. In a few lines:
(§1)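 Guinea pig tracheal spirals were split into paired sections in 10 mL baths of modified Krebs at 37 °C, gassed with 95% O₂/5% CO₂, under 2 g resting tension. After 60 min equilibration (washes every 15 min), reproducible contractions to 8 nM LTD₄ or 8 nM LTE₄ were obtained. Compound was added for 10 min, then agonist challenge repeated; percent inhibition is relative to the vehicle-treated paired section.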

Test [6] concerns Cavia porcellus. As to the kind of experiment: Compound (50 mg/kg, intraperitoneally) was tested in spontaneously breathing, conscious guinea pigs challenged with aerosolized LTD4 (30-min pretreatment). The class given is functional.
Test [7] deals with Cavia porcellus. As to the kind of experiment: Compound (50 mg/kg, intraperitoneally) was tested in spontaneously breathing, conscious guinea pigs challenged with aerosolized LTD4 (60-min pretreatment); NS means data were not statistically significant. It counts as functional, organism-based.
For test [8], the species on record is Cavia porcellus. As to the kind of experiment: Percent inhibition of the leukotriene D4 (LTD4)-induced contraction of guinea pig tracheal spirals at 1 uM concentration. It counts as functional. The note with it: Trachea. The procedure, abridged:
as §1

Calls of active or inactive are those of the source. The rule behind the calls is not given here.

`CCCc1c(OCc2cccc(NC(=O)c3ccccc3C(=O)O)c2)ccc(C(C)=O)c1O` showed a Kb in test [1] of 160 nM. In addition, the Protection in the test with Cavia porcellus [2] is recorded as 9%. Besides, in the test listed under Cavia porcellus [3], the inhibition at 1 µM was determined as 94%. The same compound registered an inhibition at 0.33 µM in the test listed under Cavia porcellus [4] of 45%.

On to `CCCc1c(OCC(O)COc2ccc3c(=O)cc(C(=O)O)oc3c2CCC)ccc(C(C)=O)c1O` (stereo not given) [FPL-55712], for which the inhibition at 4 µM in the test filed under Cavia porcellus [5] was 62%. In the test with Cavia porcellus [6], the Protection is reported as 32%. Further, in the test on Cavia porcellus [7], the Protection entry is “inactive”.

As for `CCCc1c(OCc2ccc(C(=O)O)c(Br)c2)ccc(C(C)=O)c1O`, in test [1], the Kb was 170 nM. The Protection in the test with Cavia porcellus [2] came out at 69%. The compound further returned an inhibition at 1 µM in the test filed under Cavia porcellus [8] of 30%.

By inhibition is commonly meant how much of the control response was suppressed. Lower therefore signals a weak effect.

The record behind these values is ChEMBL document CHEMBL1124444, “Hydroxyacetophenone-derived antagonists of the peptidoleukotrienes” (1989).
